Measured values as given in ChEMBL document CHEMBL3232989, “First identification of boronic species as novel potential inhibitors of the Staphylococcus aureus NorA efflux pump” (J Med Chem, 2014).
In brackets after ≈: the same amount, converted by molar mass.

Experiments:
Staphylococcus aureus [1] = experiment: Toxicity in Staphylococcus aureus ATCC 25923 after 24 hrs by microdilution method; assay type: organism-based
In short: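 Mueller–Hinton broth microdilution; inoculum from frozen culture grown 18 h at 37 °C, 10^6 CFU/mL per well. Compounds (10 mg/mL DMSO stock) in 2-fold serial dilutions, highest 128 mg/L, first screened at 100 μg/mL. MIC = complete growth inhibition after 24 h at 37 °C, read at 620 nm and visually; duplicate; ampicillin control.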

[2] = target: T1, Quinolone resistance protein NorA (Staphylococcus aureus) (UniProt P0A0J7); experiment: Inhibition of NorA in fluoroquinolone-resistant Staphylococcus aureus 1199B assessed as potentiation of 4 ug/ml of ciprofloxacin MIC at 100 ug/ml after 24 hrs by microdilution method
T1 sequence (whole entry): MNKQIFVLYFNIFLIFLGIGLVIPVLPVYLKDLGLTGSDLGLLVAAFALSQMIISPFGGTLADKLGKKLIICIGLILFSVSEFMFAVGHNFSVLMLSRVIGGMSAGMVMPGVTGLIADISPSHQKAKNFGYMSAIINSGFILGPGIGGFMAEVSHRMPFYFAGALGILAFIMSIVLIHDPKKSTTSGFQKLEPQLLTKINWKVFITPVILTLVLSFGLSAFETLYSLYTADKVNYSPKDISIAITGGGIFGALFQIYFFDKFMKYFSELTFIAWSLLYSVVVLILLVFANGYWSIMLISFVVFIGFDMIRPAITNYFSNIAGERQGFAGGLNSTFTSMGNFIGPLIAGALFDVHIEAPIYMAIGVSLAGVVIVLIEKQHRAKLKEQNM
In short: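 Combination with ciprofloxacin 4 μg/mL (MIC/4) against SA-1199B in MH broth microdilution, 10^6 CFU/mL, 24 h at 37 °C, read at 620 nm and visually. Compounds are first screened at 100 μg/mL; actives are 2-fold serially diluted. MMC4 is the lowest inhibitor concentration giving antibacterial activity with subinhibitory ciprofloxacin. Duplicates.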

Staphylococcus aureus [3] = experiment: Toxicity in fluoroquinolone-resistant Staphylococcus aureus 1199B expressing NorA after 24 hrs by microdilution method; assay type: organism-based; conditions: in vitro
In short: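 Broth microdilution in Mueller–Hinton broth, 10^6 CFU/mL per well from an 18 h 37 °C culture. Compounds come from 10 mg/mL DMSO stocks as 2-fold serial dilutions, top 128 mg/L. Plates run 24 h at 37 °C and are read at 620 nm and visually. MIC is the lowest concentration with complete growth inhibition. Duplicates; 2-fold variance accepted.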

Staphylococcus aureus [4] = experiment: Toxicity in Staphylococcus aureus ATCC 25923 at 100 ug/ml after 24 hrs by microdilution method; assay type: organism-based
In short: (§1)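 Single-point screen at 100 μg/mL of compound alone in MH broth microdilution, 10^6 CFU/mL, 24 h at 37 °C. Growth is read at 620 nm and visually, giving percent growth inhibition. Compounds inhibiting more than 90% then go to MIC determination. Duplicates.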

[5] = Cytotoxicity against human KB cells assessed growth inhibition at 10 uM after 72 hrs by MTS assay; assay type: cell-based; conditions: read-out: GI
In short: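 KB cells (from NCI) grown in DMEM with 10% FCS, penicillin-streptomycin, fungizone and glutamine, 37 °C, 5% CO2; compounds in DMSO added 24 h after plating (1% DMSO final, controls same). 72 h exposure, then MTS 3 h at 37 °C, absorbance at 490 nm; inhibition = (1 − OD490 treated/OD490 control)×100, triplicate experiments.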

Staphylococcus aureus [6] = experiment: Toxicity in fluoroquinolone-resistant Staphylococcus aureus 1199B expressing NorA at 100 ug/ml after 24 hrs by microdilution method; assay type: organism-based; in short: as §1

SMILES	MIC (Staphylococcus aureus [1])	Activity [2] [µg/mL]	MIC (Staphylococcus aureus [3])	growth inhibition (GI) (Staphylococcus aureus [4]) [%]	inhibition at 72 h, 10 µM [5] [%]	growth inhibition (GI) (Staphylococcus aureus [6]) [%]
Oc1ccc(Cl)nc1	>= 64 ug ml-1	> 128	> 128 µg/mL			
O=C(O)c1ccc(Cl)nc1 [6-CHLORONICOTINIC ACID]	>= 64 ug ml-1	> 128	> 128 µg/mL			
O=C(O)c1ccccc1 [BENZOIC ACID]	>= 64 ug ml-1	> 128	> 128 µg/mL			
OB(O)c1ccc(Oc2ccc(Cl)nc2)nc1	>= 64 ug ml-1	4		< 90	0	< 90
OB(O)c1ccc(Cl)nc1	>= 64 ug ml-1	8		< 90	1	< 90
Oc1ccccc1Br	>= 64 ug ml-1	128	> 128 µg/mL			
Oc1ccccc1 [PHENOL]	>= 64 ug ml-1	> 128	> 128 µg/mL			
Cc1cccc(C(=O)O)c1Cl	>= 64 ug ml-1	> 128	> 128 µg/mL			
CC(C)(O)C(C)(C)OB(OC(C)(C)C(C)(C)O)c1ccnc(F)c1	>= 64 ug ml-1	2		< 90	0	< 90
OB(O)c1cc(Cl)cnc1Cl	>= 64 ug ml-1	16	> 128 µg/mL	< 90		
OB(O)c1cnc2ccccc2c1	>= 64 ug ml-1	4		< 90	0	< 90
Oc1ccc(Br)nc1	>= 64 ug ml-1	> 128	> 128 µg/mL			
CC(C)(O)C(C)(C)OB(OC(C)(C)C(C)(C)O)c1cc(Br)cnc1F	>= 64 ug ml-1	64	128 µg/mL (≈ 305 µM)	< 90		
COc1ccc(B(O)O)cn1	>= 64 ug ml-1	4		< 90	0	< 90
Oc1cnc2ccccc2c1	>= 64 ug ml-1	> 128	> 128 µg/mL			
O=Cc1ccccc1Cl	>= 64 ug ml-1	> 128	> 128 µg/mL			
Cc1cc(C(=O)O)cnc1Cl	>= 64 ug ml-1	> 128	> 128 µg/mL			
O=C(O)c1ccccc1Cl	>= 64 ug ml-1	64	128 µg/mL (≈ 818 µM)			
Oc1ccccc1Cl [2-CHLOROPHENOL]	>= 64 ug ml-1	128	> 128 µg/mL			
OB(O)c1cncc(Oc2cccnc2)c1	>= 64 ug ml-1	16	> 128 µg/mL			
O=Cc1ccc(OCc2ccccc2)nc1	>= 64 ug ml-1	32	> 128 µg/mL			

SMILES	MIC (Staphylococcus aureus [1])	Activity [2] [µg/mL]	MIC (Staphylococcus aureus [3])	growth inhibition (GI) (Staphylococcus aureus [4]) [%]	inhibition at 72 h, 10 µM [5] [%]	growth inhibition (GI) (Staphylococcus aureus [6]) [%]
O=C(O)c1ccccc1Br	>= 64 ug ml-1	> 128	> 128 µg/mL			
O=Cc1ccccc1Br	>= 64 ug ml-1	> 128	> 128 µg/mL			
OCc1ccc(OCc2ccccc2)nc1		> 34	>= 128 ug ml-1			
Oc1ccc2ccccc2c1 [BETANAPHTHOL]	>= 64 ug ml-1	64	> 128 µg/mL			
O=C(O)c1ccc(Br)nc1	>= 64 ug ml-1	> 128	> 128 µg/mL			
Cc1cc(O)cnc1Cl	>= 64 ug ml-1	> 128	> 128 µg/mL			
Oc1cccnc1	>= 64 ug ml-1	> 128	> 128 µg/mL			
OB(O)c1cc(Br)cnc1F	>= 64 ug ml-1	128	> 128 µg/mL	< 90		
O=C(O)c1ccc2ccccc2c1 [BETA-NAPHTOIC ACID]	>= 64 ug ml-1	> 128	> 128 µg/mL			
O=C(O)c1cnc2ccccc2c1	>= 64 ug ml-1	32	> 128 µg/mL			
O=Cc1ccccc1 [BENZALDEHYDE]	>= 64 ug ml-1	> 128	> 128 µg/mL			
CC(C)(O)C(C)(C)OB(OC(C)(C)C(C)(C)O)c1cncc(Cl)c1	>= 64 ug ml-1	> 128	128 µg/mL (≈ 358 µM)			
O=Cc1cccnc1 [NICOTINALDEHYDE]	>= 64 ug ml-1	> 128	> 128 µg/mL			
O=C(O)c1cccnc1 [NIACIN]	>= 64 ug ml-1	> 128	> 128 µg/mL			
COc1ccc(B(O)O)cc1		64	> 128 µg/mL			
Cc1cccc(O)c1Cl	>= 64 ug ml-1	64	> 128 µg/mL			
CC(C)(O)C(C)(C)OB(OC(C)(C)C(C)(C)O)c1cc(Cl)cnc1Cl	>= 64 ug ml-1	> 128	128 µg/mL (≈ 326 µM)	< 90		
O=Cc1cnc2ccccc2c1	>= 64 ug ml-1	> 128	> 128 µg/mL			
O=Cc1ccc2ccccc2c1 [2-NAPHTHALDEHYDE]	>= 64 ug ml-1	64	> 128 µg/mL			
CC(C)(O)C(C)(C)OB(OC(C)(C)C(C)(C)O)c1ccc(F)nc1	>= 64 ug ml-1	128		< 90		< 90
OB(O)c1ccccc1-c1ccccc1	>= 64 ug ml-1	> 128		< 90		< 90
